10 compounds from PubChem BioAssay can be followed below.

The source made the active and inactive calls.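 The calls were made as follows, unless noted: active = a full or partial loss of lipid-probe fluorescence in the fish gall bladder, intestine or both, judged by eye; inactive = no fluorescence loss, or compound toxic to the fish.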

The nature of experiment [1]: inhibitors of TNFa-induced NFkB p65 translocation, primary screen, imaging, HUVEC, MLSMR starter and 10KST1 sets (AID 438;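 active = inhibition above 20% together with a positive visual image hit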;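 also: compound added about 3h40 before a 20 min TNFalpha stimulation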;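 as to inhibition: signal is the nuclear over cytoplasmic p65 intensity ratio per well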). Particulars: HUVEC TNFa-induced p65 nuclear translocation; cell count: measured here: nuclei count (cytotoxicity indicator), at 2.08 µM; inhibition: at 2 µM, stronger effect = higher value, 0% TNFa-plus-vehicle, 100% no-TNFa wells.
Experiment [2] in a line: endothelial E-selectin expression blockers – imaging, HUVEC, immunofluorescence, MLSMR starter and 10KST1 sets, primary screen (AID 487;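 active = visually confirmed hit in the image check and inhibition above 20%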;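 as to inhibition: signal is fraction of cell area covered by stained E-selectin grains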;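 as to nuclei count: 100% = median nuclei count of all wells on the same plate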). To be noted: HUVEC TNFalpha-induced E-selectin immunofluorescence imaging, at 2 µM; inhibition: stronger effect = higher value; nuclei count: measured here: cell number, toxicity.
Experiment [3] can be described thus: Primary imaging screen for DUSP6 inhibitors that restore phospho-Erk in transfected HeLa cells, chemical complementation (AID 609;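 active = compounds giving at least 50% inhibition in the cell-based MKP-3 phosphatase rescue imaging test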;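 as to inhibition: phospho-Erk level distribution per well compared with pooled transfected vehicle control wells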). Particulars: HeLa MKP-3 transfected, phospho-Erk imaging KS statistic, at 10 µM, cells stimulated with TPA for 15 min.
In experiment [4] the target is Dual specificity protein phosphatase 6 (Homo sapiens) (UniProt Q16828). The experiment is described as above. To be noted: HeLa MKP-3 transfected, phospho-Erk imaging KS statistic; at 10 µM; stronger effect = higher value; cells stimulated with TPA for 15 min.
Experiment [5] deals with Voltage-gated potassium channel subunit beta-2 (Rattus norvegicus) (UniProt P62483). Kind of experiment: inhibitors of rat Kvbeta2 reductase activity – biochemical, NADPH fluorescence, primary screen (AID 622;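 active = fluorescence slope higher than the sample average by over 3 SD, cut at about -0.22 in these data, passing the limit was not always enough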;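 also: slope of raw intensity against log time taken from 70 to 1610 s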). To be noted: recombinant KvBeta, 4-cyanobenzaldehyde reduction, at 10 µM, stronger effect = higher value.
The target is the same in experiment [6]. Kind of experiment: enhancers of rat Kvbeta2 NADPH turnover – biochemical, NADPH fluorescence, primary screen (AID 623;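 active = NADPH fluorescence slope more negative than the mean of all samples by about 3 SD, 99.7% confidence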;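 also: fluorescence intensity change per second fitted from 20 to 320 s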). To be noted: Recombinant KvBeta, NADPH fluorescence decrease slope, 10 min; at 10 µM; stronger effect = lower value.
In experiment [7] the target is Muscarinic acetylcholine receptor M4 (Homo sapiens) (UniProt P08173). Kind of experiment: M4-linked GIRK flux change, two-sided – cell-based, HEK293 M4/GIRK, thallium flux, BTC-AM, M4 allosteric agonist project, primary screen (AID 625;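 active = fluorescence slope after compound addition differing from the mean of all tested samples at 99.7% confidence, mostly higher but some lower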;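 also: thallium influx through GIRK channels coupled to M4 in HEK293 cells with BTC-AM dye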). To be noted: at 10 µM, actives lie on both sides. A digest of the protocol:
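Material: M4/GIRK1/GIRK2 stable HEK293 cell line. Medium: pH 7.3 thallium assay buffer. Dosing: single compound concentration, 10 µM final. Schedule: 1 h dye loading, 2 min kinetic read. Measured by: kinetic fluorescence with BTC-AM dye. Read-out: post-addition slope, 15–24 s, of baseline-normalized fluorescence. Benchmarks: carbachol and DMSO controls.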

Experiment [8] is described as follows: inhibitors of larval lipid processing in zebrafish, primary screen, whole organism, PED6 fluorescence, gall bladder and intestine (AID 686).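 Also: larvae 5 to 7 days old with five fish per well; signal comes from phospholipase A2 cleavage of quenched PED6 carried via bile; overnight exposure to compound and PED6 before scoring.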 Particulars: Zebrafish larvae PED6 lipid processing, fluorescence scoring; screened at 20 µM (by protocol). A digest of the protocol:
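System: live zebrafish larvae aged 5-7 days, whole organism; measure: graded gall bladder and intestinal fluorescence inhibition per well; incubation: overnight exposure; reagent: ingested quenched lipid PED6 at 100 nM; signal: By-eye fluorescence microscopy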

Experiment [9] in a line: loss of swimming-algae plug formation – whole organism, Chlamydomonas reinhardtii, WT vs cilia-less mutant, absorbance, 96-well, primary screen (AID 463189;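 active = inhibition at or above 50% relative to wild type and mutant plate controls; inactive = inhibition below 50%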;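 also: 0% = wild type cc124 cells in DMSO and 100% = ciliumless bld1 mutant cells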). To be noted: Chlamydomonas reinhardtii gravitaxis, OD600 absorbance, 2 days; at 10 µM; stronger effect = higher value.
Where [10] appears, read: measured here: cell density z-score.
Setting [11] is: measured here: nuclear c-Myc green intensity z-score.
Where [12] appears, read: measured here: nuclear pErk red intensity z-score, stronger effect = higher value.

Chain of Dual specificity protein phosphatase 6 (Homo sapiens) (Q16828 whole entry, looked up): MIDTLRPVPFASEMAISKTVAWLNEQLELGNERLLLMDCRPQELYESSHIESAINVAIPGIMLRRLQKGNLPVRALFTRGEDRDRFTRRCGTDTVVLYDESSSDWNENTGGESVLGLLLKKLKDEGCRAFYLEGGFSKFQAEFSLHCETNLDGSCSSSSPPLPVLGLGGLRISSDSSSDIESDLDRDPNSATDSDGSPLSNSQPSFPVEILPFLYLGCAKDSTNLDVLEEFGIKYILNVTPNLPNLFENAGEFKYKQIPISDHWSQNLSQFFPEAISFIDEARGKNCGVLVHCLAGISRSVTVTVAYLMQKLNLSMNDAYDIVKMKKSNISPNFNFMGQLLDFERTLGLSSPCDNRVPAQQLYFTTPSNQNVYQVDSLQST
Chain of Voltage-gated potassium channel subunit beta-2 (Rattus norvegicus) (P62483 whole entry, looked up): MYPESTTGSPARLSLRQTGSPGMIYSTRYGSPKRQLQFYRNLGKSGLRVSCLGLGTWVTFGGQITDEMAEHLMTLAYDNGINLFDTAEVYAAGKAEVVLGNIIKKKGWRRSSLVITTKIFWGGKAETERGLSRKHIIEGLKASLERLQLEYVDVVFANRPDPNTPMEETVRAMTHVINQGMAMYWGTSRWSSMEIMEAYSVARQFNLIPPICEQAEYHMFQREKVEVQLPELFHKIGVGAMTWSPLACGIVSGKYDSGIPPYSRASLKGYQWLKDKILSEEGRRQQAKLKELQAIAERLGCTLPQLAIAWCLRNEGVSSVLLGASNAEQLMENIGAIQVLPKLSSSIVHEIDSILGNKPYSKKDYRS
Chain of Muscarinic acetylcholine receptor M4 (Homo sapiens) (P08173 whole entry, looked up): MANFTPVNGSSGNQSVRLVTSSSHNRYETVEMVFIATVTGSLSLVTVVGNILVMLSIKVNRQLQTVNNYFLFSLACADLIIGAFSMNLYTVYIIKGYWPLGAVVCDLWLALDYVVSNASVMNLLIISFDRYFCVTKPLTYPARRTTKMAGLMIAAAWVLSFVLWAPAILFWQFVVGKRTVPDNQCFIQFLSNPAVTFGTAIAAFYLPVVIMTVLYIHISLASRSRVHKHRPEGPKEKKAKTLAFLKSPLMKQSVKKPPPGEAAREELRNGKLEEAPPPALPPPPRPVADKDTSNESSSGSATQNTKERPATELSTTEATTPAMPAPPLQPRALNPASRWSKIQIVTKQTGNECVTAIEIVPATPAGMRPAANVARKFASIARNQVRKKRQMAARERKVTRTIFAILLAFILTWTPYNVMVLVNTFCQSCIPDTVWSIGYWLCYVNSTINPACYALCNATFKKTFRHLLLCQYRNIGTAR

In the case of `COc1ccccc1C1/C(=C(/O)c2ccc(OC(C)C)cc2)C(=O)C(=O)N1c1cc(C)on1` (stereo not given), the cell count in experiment [1] is 437. The inhibition in experiment [1] is -8.5% (inactive); in [2], -118% (inactive); in [4] it was 9.37% (inactive); in [9] it was -0.61% (inactive). In experiment [2], this compound came in with a nuclei count of 148%. For the same compound, the z-score in experiment [3] (setting [10]) is 1.18; in [3] (setting [11]) it was -0.452; in experiment [3] (setting [12]), -0.964. The fluorescence slope was -0.438 (inactive) in experiment [5] and 0.006 (inactive) in experiment [7]. In addition, in [6], the NADPH fluorescence slope is -0.000335 (active). For the same compound, in experiment [8], the compound was called inactive.

In the case of `Cc1ccc(-n2c(SCC(=O)NCc3ccco3)nc3nc4c(cc3c2=O)COC(C)(C)C4)cc1`, the cell count in experiment [1] worked out at 518. The inhibition was -21.3% (inactive) in experiment [1], 9.1% (inactive) in experiment [2], 3.97% (inactive) in [4] and 17% (inactive) in experiment [9]. This compound also returned a nuclei count in experiment [2] of 176%. Further, the z-score in experiment [3] (setting [10]) was 0.611; in experiment [3] (setting [11]), -1.97; in [3] (setting [12]) it was 0.29. Moreover, the fluorescence slope is -0.408 (inactive) in experiment [5] and 0.00603 (inactive) in [7]. Besides, the NADPH fluorescence slope in experiment [6] was -1.9e-05 (inactive). Moreover, the compound was called inactive in experiment [8].

For `O=C(COc1ccc(-c2nnc(N3CCCCC3)c3ccccc23)cc1)N1CCCCC1`, in experiment [1], the cell count was determined as 373. Also, the inhibition was 1.4% (inactive) in experiment [1], -58.5% (inactive) in experiment [2], 5.65% (inactive) in experiment [4] and 34.6% (inactive) in experiment [9]. The compound further displayed a nuclei count in experiment [2] of 89.7%. Also, the results for the z-score in experiment [3] (setting [10]), in [3] (setting [11]) and in [3] (setting [12]) were 0.333, -0.404 and 1.13, respectively. Further, the fluorescence slope is -0.487 (inactive) in experiment [5] and 0.00419 (inactive) in [7]. Besides, in experiment [6], the NADPH fluorescence slope is 2e-05 (inactive). Also, the outcome in experiment [8] was inactive.

Consider `O=C(CSc1nc2ccccc2c(=O)n1CC1CCCCC1)N1CCOCC1`, for which the cell count in experiment [1] is 369. The inhibition in [1] was -5.3% (inactive); in experiment [2] it was -6.6% (inactive); in experiment [4], 7.42% (inactive); in [9] it was -8.49% (inactive). This compound had a nuclei count in experiment [2] of 136%. The z-score in [3] (setting [10]) is -0.271; in [3] (setting [11]) it was -0.657; in [3] (setting [12]), -0.609. Moreover, the fluorescence slope is -0.465 (inactive) in [5] and 0.00433 (inactive) in [7]. Moreover, the NADPH fluorescence slope in experiment [6] is -8.1e-05 (inactive). Besides, the call in experiment [8] was inactive.

In the case of `CCN(CC)CCNc1ncnc2c1[nH]c1ccc(OC)cc12`, the cell count in experiment [1] turned out to be 595. Moreover, the inhibition in experiment [1] was -7.6% (inactive); in experiment [2] it was -67.9% (inactive); in [4] it was 3.42% (inactive); in experiment [9], 6% (inactive). In addition, in [2], the nuclei count was 150%. The z-score in [3] (setting [10]) was 1.23; in experiment [3] (setting [11]) it was -0.0798; in experiment [3] (setting [12]), -1.12. For the same compound, the values for the fluorescence slope in experiment [5] and in experiment [7] were -0.236 (inactive) and 0.00672 (inactive), respectively. In addition, in [6], the NADPH fluorescence slope was 1.1e-06 (inactive). The call in experiment [8] was inactive.

Turning to `CCN(CC)Cc1cc(C(C)=O)ccc1OCC(C)C`, in [1], the cell count was determined as 639. The inhibition in experiment [1] is 1.8% (inactive); in experiment [2], 3.7% (inactive); in [4], -5.62% (inactive); in experiment [9], 29.4% (inactive). In experiment [2], the nuclei count is 164%. In addition, the results for the z-score in experiment [3] (setting [10]), in [3] (setting [11]) and in [3] (setting [12]) were -0.466, 0.382 and -0.997, respectively. The figures for the fluorescence slope in [5] and in experiment [7] were -0.462 (inactive) and 0.00565 (inactive), respectively. The NADPH fluorescence slope in experiment [6] is -4.7e-05 (inactive). Further, in [8], the outcome was inactive.

Consider `CCOc1ccc2nc(NC(NC(C)=O)(C(=O)OC)C(F)(F)F)sc2c1` (stereo not given), for which the cell count in [1] is 550. In addition, the inhibition in experiment [1] is 1.9% (inactive); in experiment [2], -54.7% (inactive); in experiment [4] it was -4.59% (inactive); in experiment [9] it was 7.67% (inactive). The nuclei count in experiment [2] amounted to 119%. Also, the results for the z-score in experiment [3] (setting [10]), in experiment [3] (setting [11]) and in experiment [3] (setting [12]) were -0.584, 0.796 and 1.15, respectively. For the same compound, the fluorescence slope is -0.459 (inactive) in experiment [5] and 0.00553 (inactive) in experiment [7]. Further, the NADPH fluorescence slope in [6] was -0.000128 (inactive). Besides, the compound was classed as inactive in experiment [8].

With `C#CC1CN(Cc2ccccc2)CC(C#C)N1C` (stereo not given), in [1], the cell count was 690. In addition, the inhibition in [1] is -3% (inactive); in experiment [2], 9% (inactive); in [4] it was -7.67% (inactive); in experiment [9] it was -0.669% (inactive). Besides, in experiment [2], the nuclei count worked out at 156%. In addition, the z-score in [3] (setting [10]) is -0.126; in [3] (setting [11]), -0.517; in experiment [3] (setting [12]), 1.32. In addition, the fluorescence slope in experiment [5] was -0.44 (inactive); in experiment [7], 0.00453 (inactive). For the same compound, in experiment [6], the NADPH fluorescence slope was -3.5e-05 (inactive). In addition, the compound was called inactive in [8].

Take `CCCn1c(SCC(N)=O)nc2c(c1=O)C1(CCCC1)Cc1ccccc1-2`: the cell count in experiment [1] is 555. Further, the inhibition is -8% (inactive) in experiment [1], 20.3% (inactive) in [2], 1.98% (inactive) in [4] and -1.68% (inactive) in [9]. Further, the nuclei count in [2] turned out to be 170%. Further, the results for the z-score in [3] (setting [10]), in experiment [3] (setting [11]) and in experiment [3] (setting [12]) were 0.28, 0.545 and 0.00156, respectively. In addition, the fluorescence slope in [5] is -0.386 (inactive); in [7], 0.00485 (inactive). In addition, the NADPH fluorescence slope in experiment [6] was -5.2e-05 (inactive). Also, the result in [8] was inactive.

On to `CN1C(=O)NC(c2ccccc2)C2=C1CN(Cc1ccccc1)C2=O` (stereo not given), for which, in experiment [1], the cell count worked out at 400. The inhibition in experiment [1] was -7.1% (inactive); in [2], -56.6% (inactive); in experiment [4], -2.59% (inactive); in experiment [9], 23.3% (inactive). In experiment [2], this compound displayed a nuclei count of 139%. Also, the z-score in experiment [3] (setting [10]) was 0.502; in experiment [3] (setting [11]), -1.59; in [3] (setting [12]), 1.04. The fluorescence slope is -0.501 (inactive) in [5] and 0.00419 (inactive) in experiment [7]. The NADPH fluorescence slope in [6] was -0.000103 (inactive). Further, the call in experiment [8] was inactive.
